Tests used:
[1] = target: T1, fMet-Leu-Phe receptor (Homo sapiens) (UniProt P21462); assay: Inhibitory activity against Human formylpeptide receptor (FPR) of human leukemia HL-60 cells; format: cell-based
T1 sequence (whole entry): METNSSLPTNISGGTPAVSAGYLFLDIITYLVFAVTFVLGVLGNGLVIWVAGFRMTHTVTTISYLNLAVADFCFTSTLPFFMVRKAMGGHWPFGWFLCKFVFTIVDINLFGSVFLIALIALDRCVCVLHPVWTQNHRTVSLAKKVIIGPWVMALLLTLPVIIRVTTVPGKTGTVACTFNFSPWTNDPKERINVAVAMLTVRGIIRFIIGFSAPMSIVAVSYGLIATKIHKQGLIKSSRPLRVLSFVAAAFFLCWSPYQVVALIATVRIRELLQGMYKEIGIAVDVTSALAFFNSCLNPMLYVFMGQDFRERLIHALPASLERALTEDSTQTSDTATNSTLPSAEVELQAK
Outline: (§1)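 HL-60 cells differentiated 48 h with 0.2 mM dibutyryl cAMP, washed, then treated with 5 μM cytochalasin B (5–10 min, 37 °C). Stimulated 10 min with 30 nM f-MLF. N-acetyl-β-D-glucosaminidase release read at 410 nm on p-nitrophenyl substrate after spontaneous-release subtraction. Duplicate wells; IC20/IC50 as mean ± SD of independent experiments.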

fMet-Leu-Phe receptor = target: T2, fMet-Leu-Phe receptor (Homo sapiens, UniProt P21462); assay: Inhibitory activity against human formylpeptide receptor (FPR) of human leukemia HL-60 cells; format: cell-based; outline: as §1
T2 sequence (P21462 whole entry): T1 sequence (whole entry)

Row | IC20 [1] | IC50 (fMet-Leu-Phe receptor; hl-60) | IC50 (fMet-Leu-Phe receptor) | SMILES
1 | 0.29 µM | 1.57 µM | – | C/C=C/C[C@@H](C)[C@@H](O)[C@H]1C(=O)N[C@@H](CC)C(=O)N(C)CC(=O)N(C)[C@H](CC(C)C)C(=O)N[C@H](C(C)C)C(=O)N(C)[C@H](CC(C)C)C(=O)N[C@@H](C)C(=O)N[C@H](C)C(=O)N(C)[C@@H](CC(C)C)C(=O)N(C)[C@@H](CC(C)C)C(=O)N(C)[C@H]([C@H](C)CC)C(=O)N1C
2 | 1.9 µM | 6.45 µM | – | C/C=C/C[C@@H](C)[C@@H](O)C1NC(=O)[C@H](C(C)C)N(C)C(=O)[C@H](CC(C)C)N(C)C(=O)[C@H](CC(C)C)N(C)C(=O)[C@@H](C)NC(=O)[C@H](C)NC(=O)[C@@H](CC(C)C)N(C)C(=O)[C@@H](C(C)C)NC(=O)[C@@H](CC(C)C)N(C)C(=O)CN(C)C(=O)[C@H](CC)NC1=O (stereo not given in full)
3 | – | – | 3.25 µM | C/C=C/C[C@@H](C)[C@@H](O)[C@H]1C(=O)N[C@@H]([C@@H](C)O)C(=O)N(C)CC(=O)N(C)[C@@H](CC(C)C)C(=O)N[C@@H](CC(C)C)C(=O)N(C)[C@@H](CC(C)C)C(=O)N[C@@H](C)C(=O)N[C@H](C)C(=O)N(C)[C@@H](CC(C)C)C(=O)N[C@@H](C)C(=O)N(C)[C@@H](C(C)C)C(=O)N1C
4 | – | – | 2.2 µM | C/C=C/C[C@@H](C)[C@@H](O)[C@H]1C(=O)N[C@@H](C)C(=O)N(C)CC(=O)N(C)[C@@H](CC(C)C)C(=O)N[C@@H](C(C)C)C(=O)N(C)[C@@H](CC(C)C)C(=O)N[C@@H](C)C(=O)N[C@H](C)C(=O)N(C)[C@@H](CC(C)C)C(=O)N[C@@H](CC(C)C)C(=O)N(C)[C@@H](C(C)C)C(=O)N1C
5 | – | – | 1.8 µM | C/C=C/C[C@@H](C)[C@@H](O)[C@H]1C(=O)N[C@@H](CC)C(=O)N(C)CC(=O)N(C)[C@@H](CC(C)C)C(=O)N[C@@H](C(C)C)C(=O)N[C@@H](CC(C)C)C(=O)N[C@@H](C)C(=O)N[C@H](C)C(=O)N(C)[C@@H](CC(C)C)C(=O)N[C@@H](CC(C)C)C(=O)N(C)[C@@H](C(C)C)C(=O)N1C
6 | – | – | 9.2 µM | C/C=C/C[C@@H](C)[C@@H](O)[C@H]1C(=O)N[C@@H](CC)C(=O)N(C)CC(=O)N(C)[C@@H](CC(C)C)C(=O)N[C@@H](C(C)C)C(=O)N(C)[C@@H](CC(C)C)C(=O)N[C@@H](C)C(=O)N[C@H](C)C(=O)N(C)[C@@H](CC(C)C)C(=O)N[C@@H](CC(C)C)C(=O)N(C)[C@@H](C(C)C)C(=O)N1C
7 | – | – | > 10 µM | C/C=C/C[C@@H](C)[C@@H](O)[C@H]1C(=O)N[C@@H](CCC)C(=O)N(C)CC(=O)N(C)[C@@H](CC(C)C)C(=O)N[C@@H](C(C)C)C(=O)N(C)[C@@H](CC(C)C)C(=O)N[C@@H](C)C(=O)N[C@H](C)C(=O)N[C@@H](CC(C)C)C(=O)N(C)[C@@H](CC(C)C)C(=O)N(C)[C@@H](C(C)C)C(=O)N1C
8 | – | – | > 3 µM | C/C=C/C[C@@H](C)[C@@H](O)[C@H]1C(=O)N[C@@H](C(C)C)C(=O)N(C)CC(=O)N(C)[C@@H](CC(C)C)C(=O)N[C@@H](C(C)C)C(=O)N(C)[C@@H](CC(C)C)C(=O)N[C@@H](C)C(=O)N[C@H](C)C(=O)N(C)[C@@H](CC(C)C)C(=O)N[C@@H](CC(C)C)C(=O)N(C)[C@@H](C(C)C)C(=O)N1C

Second part, the molecule before the results:

Row | SMILES | IC20 [1] | IC50 (fMet-Leu-Phe receptor; hl-60) | IC50 (fMet-Leu-Phe receptor)
9 | C/C=C/C[C@@H](C)[C@@H](O)C1NC(=O)[C@H](C(C)C)N(C)C(=O)[C@H](CC(C)C)N(C)C(=O)[C@H](CC(C)C)N(C)C(=O)[C@@H](C)NC(=O)[C@H](C)NC(=O)[C@@H](CC(C)C)N(C)C(=O)[C@@H](C(C)C)NC(=O)[C@@H](CC(C)C)N(C)C(=O)CN(C)C(=O)[C@H](C(C)C)NC1=O (stereo not given in full) | 2 µM | > 10 µM | –
10 | C/C=C/C[C@@H](C)[C@@H](O)C1NC(=O)[C@H](C(C)C)N(C)C(=O)[C@H](CC(C)C)N(C)C(=O)[C@H](CC(C)C)N(C)C(=O)[C@@H](C)NC(=O)[C@H](C)NC(=O)[C@@H](CC(C)C)N(C)C(=O)[C@@H](C(C)C)NC(=O)[C@@H](CC(C)C)N(C)C(=O)CN(C)C(=O)[C@H]([C@@H](C)O)NC1=O (stereo not given in full) | 1.5 µM | 5.5 µM | –
11 | C/C=C/C[C@@H](C)[C@@H](O)[C@H]1C(=O)N[C@@H]([C@@H](C)O)C(=O)N(C)CC(=O)N(C)[C@@H](CC(C)C)C(=O)N[C@@H](C(C)C)C(=O)N(C)[C@@H](CC(C)C)C(=O)N[C@@H](C)C(=O)N[C@H](C)C(=O)N(C)[C@@H](CC(C)C)C(=O)N(C)[C@@H](CC(C)C)C(=O)N[C@@H](C(C)C)C(=O)N1C | – | – | > 10 µM
12 | C/C=C/C[C@@H](C)[C@@H](O)[C@H]1C(=O)N[C@@H](CCC)C(=O)N(C)CC(=O)N(C)[C@@H](CC(C)C)C(=O)N[C@@H](CC(C)C)C(=O)N(C)[C@@H](CC(C)C)C(=O)N[C@@H](C)C(=O)N[C@H](C)C(=O)N(C)[C@@H](CC(C)C)C(=O)N(C)[C@@H](CC(C)C)C(=O)N(C)[C@@H](C(C)C)C(=O)N1C | – | – | > 10 µM
13 | CC(C)C[C@@H]1NC(=O)[C@H](CC(C)C)N(C)C(=O)[C@@](O)(C(C)C)NC(=O)[C@H](C)NC(=O)[C@H](CC(C)C)N(C)C(=O)[C@H](CC(C)C)NC(=O)[C@H](CC(C)C)N(C)C(=O)CN(C)C(=O)[C@H]([C@@H](C)O)NC(=O)[C@H]([C@H](O)[C@H](C)C/C=C/CO)N(C)C(=O)[C@H](C(C)C)N(C)C1=O | – | – | 1.48 µM
14 | CCC[C@@H]1NC(=O)[C@H](CC(C)C)N(C)C(=O)[C@H](C(C)C)N(C)C(=O)[C@H](CC(C)C)N(C)C(=O)[C@H](CC(C)C)N(C)C(=O)[C@@H](C)NC(=O)[C@H](C)NC(=O)[C@H](CC(C)C)N(C)C(=O)[C@H](C(C)C)NC(=O)[C@H](CC(C)C)N(C)C(=O)CN(C)C1=O | – | – | > 10 µM
15 | C/C=C/C[C@@H](C)[C@@H](O)[C@H]1C(=O)N[C@@H]([C@@H](C)O)C(=O)N(C)CC(=O)N(C)[C@@H](CC(C)C)C(=O)N[C@@H]([C@@H](C)CC)C(=O)N(C)[C@@H](CC(C)C)C(=O)N[C@@H](C)C(=O)N[C@H](C)C(=O)N(C)[C@@H](CC(C)C)C(=O)N(C)[C@@H](CC(C)C)C(=O)N(C)[C@@H](C(C)C)C(=O)N1C | – | – | 2.3 µM
16 | C/C=C/C[C@@H](C)[C@@H](O)[C@H]1C(=O)N[C@@H]([C@@H](C)O)C(=O)N(C)CC(=O)N(C)[C@@H](CC(C)C)C(=O)N[C@@H](CC(C)C)C(=O)N(C)[C@@H](CC(C)C)C(=O)N[C@@H](C)C(=O)N[C@](O)(C(C)C)C(=O)N(C)[C@@H](CC(C)C)C(=O)N[C@@H](CC(C)C)C(=O)N(C)[C@@H](C(C)C)C(=O)N1C | – | – | 0.57 µM
17 | C/C=C/C[C@@H](C)[C@@H](O)[C@H]1C(=O)N[C@@H]([C@@H](C)O)C(=O)N(C)CC(=O)N(C)[C@@H](CC(C)C)C(=O)N[C@@H](C(C)C)C(=O)N(C)[C@@H](CC(C)C)C(=O)N[C@@H](C)C(=O)N[C@](O)(C(C)C)C(=O)N(C)[C@@H](CC(C)C)C(=O)N[C@@H](CC(C)C)C(=O)N(C)[C@@H](C(C)C)C(=O)N1C | – | – | 2.5 µM
18 | CC[C@@H]1NC(=O)[C@H](CC2CCCCC2)N(C)C(=O)[C@H](C(C)C)N(C)C(=O)[C@H](CC(C)C)N(C)C(=O)[C@H](CC(C)C)N(C)C(=O)[C@@H](C)NC(=O)[C@H](C)NC(=O)[C@H](CC(C)C)N(C)C(=O)[C@H](C(C)C)NC(=O)[C@H](CC(C)C)N(C)C(=O)CN(C)C1=O | – | – | 6.33 µM
19 | C/C=C/C[C@@H](C)[C@@H](O)[C@H]1C(=O)N[C@@H](CC)C(=O)NCC(=O)N(C)[C@@H](CC(C)C)C(=O)N[C@@H](C(C)C)C(=O)N(C)[C@@H](CC(C)C)C(=O)N[C@@H](C)C(=O)N[C@H](CO)C(=O)N(C)[C@@H](CC(C)C)C(=O)N(C)[C@@H](CC(C)C)C(=O)N(C)[C@@H](C(C)C)C(=O)N1C | – | – | > 5 µM
20 | C/C=C/C[C@@H](C)[C@@H](O)[C@H]1C(=O)N[C@@H](CCC)C(=O)N(C)CC(=O)N(C)[C@@H](CC(C)C)C(=O)N[C@@H](CCC)C(=O)N(C)[C@@H](CC(C)C)C(=O)N[C@@H](C)C(=O)N[C@H](C)C(=O)N(C)[C@@H](CC(C)C)C(=O)N(C)[C@@H](CC(C)C)C(=O)N(C)[C@@H](C(C)C)C(=O)N1C | – | – | 3.4 µM
21 | C/C=C/C[C@@H](C)[C@@H](O)[C@H]1C(=O)N[C@@H]([C@@H](C)O)C(=O)N(C)CC(=O)N[C@@H](CC(C)C)C(=O)N[C@@H](CC(C)C)C(=O)N(C)[C@@H](CC(C)C)C(=O)N[C@@H](C)C(=O)N[C@](O)(C(C)C)C(=O)N(C)[C@@H](CC(C)C)C(=O)N[C@@H](CC(C)C)C(=O)N(C)[C@@H](C(C)C)C(=O)N1C | – | – | 0.56 µM
